Experimental data from ChEMBL document CHEMBL3856248, “2-Benzylidene-1-indanone derivatives as inhibitors of monoamine oxidase” (Bioorg Med Chem Lett, 2016).

Tests used:
[1] = organism: Homo sapiens; assay: Selectivity index, ratio of IC50 for recombinant human MAO-A to IC50 for recombinant human MAO-B
Procedure, shortened: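 Ratio of IC50 for MAO-A to IC50 for MAO-B. Both are from the kynuramine fluorescence assay with recombinant human enzymes (37 °C, 20 min, endpoint 4-hydroxyquinoline).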

[2] = target: T1, Amine oxidase [flavin-containing] A (Homo sapiens, UniProt P21397); assay: Inhibition of recombinant human MAO-A using kynuramine as substrate after 20 mins by fluorescence spectrophotometric analysis
T1 sequence (P21397 whole entry): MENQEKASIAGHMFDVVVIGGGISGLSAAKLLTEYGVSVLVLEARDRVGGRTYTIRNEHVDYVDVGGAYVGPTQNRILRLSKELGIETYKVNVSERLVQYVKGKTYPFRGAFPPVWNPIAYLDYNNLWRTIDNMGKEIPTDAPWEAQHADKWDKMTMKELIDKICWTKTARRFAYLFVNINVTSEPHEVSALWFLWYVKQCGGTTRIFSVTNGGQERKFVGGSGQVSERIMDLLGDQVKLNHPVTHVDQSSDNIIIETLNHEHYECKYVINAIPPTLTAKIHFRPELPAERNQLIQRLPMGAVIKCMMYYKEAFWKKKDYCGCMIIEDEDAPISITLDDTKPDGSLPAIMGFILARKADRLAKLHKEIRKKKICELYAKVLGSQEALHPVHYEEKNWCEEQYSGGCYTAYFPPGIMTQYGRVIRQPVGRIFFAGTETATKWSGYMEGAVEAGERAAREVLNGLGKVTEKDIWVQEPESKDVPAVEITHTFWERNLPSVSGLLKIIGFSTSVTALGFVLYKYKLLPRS
Procedure, shortened: (§1)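 Recombinant human enzyme incubated with kynuramine and test inhibitor at 37 °C for 20 min; stopped with 2 N NaOH. The 4-hydroxyquinoline product is read at endpoint by fluorescence in alkaline medium. Inhibitor-free controls run each time.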

[3] = target: T2, Amine oxidase [flavin-containing] B (Homo sapiens, UniProt P27338); assay: Inhibition of recombinant human MAO-B using kynuramine as substrate after 20 mins by fluorescence spectrophotometric analysis; procedure, shortened: as §1
T2 sequence (P27338 whole entry): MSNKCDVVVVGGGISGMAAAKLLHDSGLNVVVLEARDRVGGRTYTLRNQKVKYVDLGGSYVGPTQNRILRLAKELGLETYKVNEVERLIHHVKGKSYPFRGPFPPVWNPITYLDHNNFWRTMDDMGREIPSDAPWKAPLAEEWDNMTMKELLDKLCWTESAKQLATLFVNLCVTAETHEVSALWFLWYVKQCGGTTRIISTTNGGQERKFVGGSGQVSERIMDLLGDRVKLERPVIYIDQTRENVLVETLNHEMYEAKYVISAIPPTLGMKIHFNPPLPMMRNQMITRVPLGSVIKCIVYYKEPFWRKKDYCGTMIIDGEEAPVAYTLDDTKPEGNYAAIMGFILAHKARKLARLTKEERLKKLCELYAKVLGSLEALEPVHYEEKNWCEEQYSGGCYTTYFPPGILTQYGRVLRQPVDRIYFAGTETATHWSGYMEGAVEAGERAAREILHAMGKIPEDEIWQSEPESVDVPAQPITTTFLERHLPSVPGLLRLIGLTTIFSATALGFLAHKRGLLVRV

[4] = target: T1, Amine oxidase [flavin-containing] A; assay: Irreversible inhibition of recombinant human MAO-A assessed as residual activity pre-incubated at 4 times IC50 for 15 mins followed by dialysis for 24 hrs and subsequent kynuramine addition measured after 20 mins by fluorescence spectrophotometric analysis relative to untreated control
[5] = target: T3, Amine oxidase [flavin-containing] B (Rattus norvegicus, UniProt P19643); assay: Inhibition of Sprague-Dawley rat brain mitochondrial MAO-B using DMAPEA as substrate by HPLC analysis
T3 sequence (P19643 whole entry): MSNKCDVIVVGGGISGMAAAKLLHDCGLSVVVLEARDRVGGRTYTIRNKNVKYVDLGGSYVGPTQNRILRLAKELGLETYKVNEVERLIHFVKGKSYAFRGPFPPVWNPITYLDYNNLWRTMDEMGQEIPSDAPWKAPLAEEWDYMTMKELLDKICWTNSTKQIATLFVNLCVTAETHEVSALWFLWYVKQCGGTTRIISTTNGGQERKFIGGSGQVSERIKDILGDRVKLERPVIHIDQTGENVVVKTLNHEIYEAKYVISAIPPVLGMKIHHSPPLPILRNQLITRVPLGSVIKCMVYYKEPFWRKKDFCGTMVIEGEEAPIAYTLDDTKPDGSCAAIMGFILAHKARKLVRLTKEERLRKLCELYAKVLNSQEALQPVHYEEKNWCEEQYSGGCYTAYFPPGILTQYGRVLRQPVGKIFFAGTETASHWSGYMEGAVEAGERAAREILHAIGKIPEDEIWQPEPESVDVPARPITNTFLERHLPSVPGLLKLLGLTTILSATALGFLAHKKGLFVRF

[6] = target: T1, Amine oxidase [flavin-containing] A; assay: Reversible inhibition of recombinant human MAO-A assessed as residual activity pre-incubated at 4 times IC50 for 15 mins followed by kynuramine addition measured after 20 mins by fluorescence spectrophotometric analysis relative to untreated control
Procedure, shortened: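 Undialysed comparison: MAO-A is pre-incubated 15 min with inhibitor at 4 × IC50 without dialysis. Residual activity is measured after kynuramine addition as in the IC50 assay (37 °C, 20 min, 2 N NaOH stop, fluorescence of 4-hydroxyquinoline). It is expressed relative to the inhibitor-free control.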

[7] = target: T1, Amine oxidase [flavin-containing] A; assay: Reversible inhibition of recombinant human MAO-A assessed as residual activity pre-incubated at 4 times IC50 for 15 mins followed by dialysis for 24 hrs and subsequent kynuramine addition measured after 20 mins by fluorescence spectrophotometric analysis relative to untreated control
[8] = target: T4, Amine oxidase [flavin-containing] A (Rattus norvegicus, UniProt P21396); assay: Inhibition of Wistar rat liver mitochondrial MAO-A using […] as substrate after 1 hr by spectrophotometric analysis
T4 sequence (P21396 whole entry): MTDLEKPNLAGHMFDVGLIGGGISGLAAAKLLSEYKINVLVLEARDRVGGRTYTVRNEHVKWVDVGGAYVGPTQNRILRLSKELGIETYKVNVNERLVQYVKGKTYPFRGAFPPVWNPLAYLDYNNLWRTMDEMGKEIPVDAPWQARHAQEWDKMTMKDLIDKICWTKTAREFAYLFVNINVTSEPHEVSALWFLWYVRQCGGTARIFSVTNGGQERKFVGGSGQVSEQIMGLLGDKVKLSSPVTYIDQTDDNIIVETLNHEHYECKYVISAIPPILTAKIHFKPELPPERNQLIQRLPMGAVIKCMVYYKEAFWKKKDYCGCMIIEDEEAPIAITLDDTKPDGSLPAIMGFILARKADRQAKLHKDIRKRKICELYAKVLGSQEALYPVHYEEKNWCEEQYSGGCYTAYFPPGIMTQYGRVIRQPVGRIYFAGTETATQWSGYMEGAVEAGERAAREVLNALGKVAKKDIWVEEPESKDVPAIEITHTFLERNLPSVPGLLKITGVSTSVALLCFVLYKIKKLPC

| Ratio IC50 [1] | IC50 [2] [nM] | IC50 [3] [nM] | IC50 [5] [nM] | Activity [6] [%] | Activity [7] [%] | IC50 [8] [nM] | Compound | Activity [4] [%] |
| --- | --- | --- | --- | --- | --- | --- | --- | --- |
| 14 | 679 | 47 |  |  |  |  | O=C1/C(=C/c2ccc(F)cc2)Cc2cc(O)ccc21 |  |
| 192 | 11500 | 60 |  |  |  |  | COc1ccc2c(c1)C/C(=C\c1ccc(N(C)C)cc1)C2=O |  |
| 49 | 1520 | 31 |  |  |  |  | CN(C)c1ccc(/C=C2\Cc3ccccc3C2=O)cc1 |  |
| 5.2 | 157 | 30 |  |  |  |  | O=C1/C(=C/c2cccc(Cl)c2)Cc2cc(O)ccc21 |  |
| 17 | 235 | 14 |  |  |  |  | O=C1/C(=C/c2ccc(Cl)c(Cl)c2)Cc2cc(O)ccc21 |  |
| 5.2 | 1940 | 376 |  |  |  |  | O=C1/C(=C/c2ccccc2)Cc2cc(O)ccc21 |  |
| 0.2 | 440 | 2420 |  |  |  |  | O=C1/C(=C/c2ccccc2)Cc2ccc(O)cc21 |  |
| 6.6 | 2080 | 316 |  |  |  |  | N#Cc1ccc(/C=C2\Cc3cc(O)ccc3C2=O)cc1 |  |
| 17 | 860 | 52 |  |  |  |  | Cc1cccc(/C=C2\Cc3cc(O)ccc3C2=O)c1 |  |
| 1.2 | 1200 | 966 |  |  |  |  | O=C1/C(=C/c2cccc(O)c2)Cc2cc(O)ccc21 |  |
|  |  |  |  |  |  |  | C#CCN(C)Cc1ccccc1 [PARGYLINE] | 1.7 |
| 3.4 | 444 | 130 |  |  |  |  | N#Cc1cccc(/C=C2\Cc3cc(O)ccc3C2=O)c1 |  |
| 2.1 | 5430 | 2570 |  |  |  |  | O=C1/C(=C/c2ccccc2)Cc2ccccc21 |  |
| 2.5 | 1190 | 471 |  |  |  |  | COc1cccc(/C=C2\Cc3cc(O)ccc3C2=O)c1 |  |
|  |  |  | 11600 |  |  |  | COc1ccc2c(c1)C(=O)/C(=C/c1ccccc1OC)O2 |  |
| 0.6 | 1670 | 2740 |  |  |  |  | O=C1/C(=C/c2ccc(O)cc2)Cc2cc(O)ccc21 |  |
| 10 | 131 | 13 |  | 50 | 99 |  | O=C1/C(=C/c2cccc(Br)c2)Cc2cc(O)ccc21 |  |
|  |  |  |  |  |  | 17300 | O=C(/C=C/c1ccc(O)cc1)c1ccc(O)cc1O [ISOLIQUIRITIGENIN] |  |
| 619 | 3220 | 5.2 |  |  |  |  | Cc1ccc(/C=C2\Cc3cc(O)ccc3C2=O)cc1 |  |
| 57 | 741 | 13 |  |  |  |  | O=C1/C(=C/c2ccc(Cl)cc2)Cc2cc(O)ccc21 |  |
| 2.2 | 1720 | 768 |  |  |  |  | CN(C)c1ccc(/C=C2\Cc3cc(O)ccc3C2=O)cc1 |  |
| > 10900 |  | 9.2 |  |  |  |  | COc1ccc2c(c1)C/C(=C\c1ccccc1)C2=O |  |
| 198 | 1050 | 5.3 |  |  |  |  | O=C1/C(=C/c2ccc(Br)cc2)Cc2cc(O)ccc21 |  |
| 5.5 | 458 | 84 |  |  |  |  | O=C1/C(=C/c2cccc(F)c2)Cc2cc(O)ccc21 |  |
| 4.5 | 961 | 215 |  |  |  |  | CC(C)c1ccc(/C=C2\Cc3cc(O)ccc3C2=O)cc1 |  |
